pIC50, pKi: −log10 of the molar value.
What was measured:
[1] = organism: Rattus norvegicus; experiment: Brain mitochondrial activity measured at 0 min of incubation at 10 uM concentration; format: functional
Summary of the method: (§1)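 Rat brain mitochondria isolated by differential centrifugation of homogenates in 0.25 M sucrose, pH 7.4, then suspended in 0.1 M phosphate buffer, pH 7.2, at 37 °C. Inhibitor added at zero time, then saturating 1 mM kynuramine added after the incubation period. MAO activity read fluorimetrically. Percent inhibition reported from three experiments in duplicate.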

[2] = organism: Rattus norvegicus; experiment: Brain mitochondrial activity measured at 120 min of incubation at 100 uM concentration; format: functional; summary of the method: as §1
[3] = organism: Rattus norvegicus; experiment: Brain mitochondrial activity measured at 0 min of incubation at 100 uM concentration; format: functional; summary of the method: as §1
[4] = Ki value measured for the inhibition of copper dependent amine oxidase in bovine plasma; format: cell-free
Summary of the method: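 Bovine plasma amine oxidase, 36 µg/mL (0.2 µM), in 0.1 M phosphate buffer, pH 7.2. Benzylamine at 0.5, 2.5 and 5 mM, with no preincubation. Rate measured as benzaldehyde formed per minute at 37 °C. Apparent Ki taken from Dixon plots.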

[5] = organism: Rattus norvegicus; experiment: Brain mitochondrial activity measured at 120 min of incubation at 10 uM concentration; format: functional; summary of the method: as §1
[6] = organism: Rattus norvegicus; experiment: Brain mitochondrial activity measured at 0 min of incubation at 1 uM concentration; format: functional; summary of the method: as §1
[7] = Effect on placental diamine oxidase (0.1 uM) after 30 min of incubation at pH 7.2; set-up: species or system Homo sapiens; conditions: read-out: I50
Summary of the method: (§2)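 Purified human placental diamine oxidase at 0.1 µM in 0.1 M phosphate buffer, pH 7.2, at 37 °C. Inhibitor added at zero time. After preincubation, saturating 3 mM p-[(dimethylamino)methyl]benzylamine added. Product aldehyde followed at 250 nm (E = 10.400 M-1 cm-1). I50 is the concentration giving 50% loss of activity. Two experiments in duplicate.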

[8] = Ki value measured for the inhibition of human placenta diamine oxidase
Summary of the method: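 Human placental diamine oxidase, 47 µg/mL (0.2 µM), in 0.1 M phosphate buffer, pH 7.2, with no preincubation. […] oxidation followed at 250 nm at 37 °C. Apparent Ki estimated from Dixon plots.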

[9] = Effect on placental diamine oxidase (0.1 uM) after 0 min of incubation at pH 7.2; set-up: species or system Homo sapiens; conditions: read-out: I50; summary of the method: as §2
[10] = organism: Rattus norvegicus; experiment: Brain mitochondrial activity measured at 120 min of incubation at 1 uM concentration; format: functional; summary of the method: as §1
[11] = Effect on plasma amine oxidase (0.1 uM) after 60 min of incubation at pH 7.2; format: cell-free; conditions: 1 h, read-out: I50
Summary of the method: (§3)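 Purified bovine plasma amine oxidase at 0.1 µM in 0.1 M phosphate buffer, pH 7.2, at 37 °C. Inhibitor added at zero time and preincubated. Saturating 3 mM benzylamine then added and benzaldehyde formation read at 250 nm (E = 12.500 M-1 cm-1). I50 is the concentration halving activity. Two experiments in duplicate.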

[12] = Effect on plasma amine oxidase (0.1 uM) after 15 min of incubation at pH 7.2; format: cell-free; conditions: 0.25 h, read-out: I50; summary of the method: as §3
[13] = Effect on plasma amine oxidase (0.1 uM) after 30 min of incubation at pH 7.2; format: cell-free; conditions: 0.5 h, read-out: I50; summary of the method: as §3
[14] = Effect on plasma amine oxidase (0.1 uM) after 0 min of incubation at pH 7.2; format: cell-free; conditions: 0 h, read-out: I50; summary of the method: as §3

Row | SMILES | Inhibition [1] [%] | Inhibition [2] [%] | Inhibition [3] [%] | pKi [4] | Inhibition [5] [%] | Inhibition [6] [%] | pIC50 [7] | pKi [8] | pIC50 [9] | Inhibition [10] [%] | pIC50 [11] | pIC50 [12] | pIC50 [13] | pIC50 [14]
1 | NNC(=O)Cc1cccc(-n2cccc2)c1 | 2 | 15 | 3 | 6.15 | 3 | 0 | 5.00 | 4.00 | 4.30 | 0 |  |  |  | 
2 | CC(C)=NNC(=O)Cc1ccc(-n2cccc2)cc1 | 0 | 18 | 0 | 6.10 | 12 | 0 | 5.00 | 5.00 | 4.30 | 12 |  |  |  | 
3 | Cc1ccc(C)n1-c1ccc(CC(=O)NN)cc1 | 0 | 3 | 2 | 5.00 | 0 | 0 | 4.30 |  | 4.00 | 0 |  |  |  | 
4 | NNC(=O)c1cccc(-n2cccc2)c1 | 0 | 8 | 0 | 4.07 | 5 | 0 | 4.00 | 3.96 | 4.00 | 0 |  |  |  | 
5 | NNC(=O)c1ccccc1-n1cccc1 | 0 | 6 | 0 | 3.52 | 5 | 0 | 4.00 | 3.60 | 4.00 | 3 |  |  |  | 
6 | NNC(=O)Cc1ccc(-n2cccc2)cc1 | 0 | 9 | 6 | 6.30 | 4 | 0 | 5.00 | 5.00 | 5.00 | 2 |  |  |  | 
7 | NNC(=O)c1ccc(-n2cccc2)cc1 | 0 | 18 | 0 | 4.10 | 16 | 0 | 4.30 | 4.00 | 3.70 | 2 |  |  |  | 
8 | NNC(=O)c1ccncc1 [ISONIAZID] | 14 | 22 | 19 |  | 16 | 12 |  |  |  | 16 | 5.30 | 5.00 | 5.00 | 4.00

Source: ChEMBL document CHEMBL1124086, “Inhibition of copper-dependent amine oxidases by some hydrazides of pyrrol-1-ylbenzoic and pyrrol-1-ylphenylacetic acids” (J Med Chem, 1988)
